# Only some compounds are listed: those with a hit (about 2% of all), similar ones and a draw of the others.
# PTPN22 inh 2: LYP (human) phosphatase inhibition; recombinant LYP catalytic domain, DiFMUP fluorescence; inhibition, % at 2 µM; 96,000 compounds, 0.21% hits; AID 640;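 active = inhibition at 2 µM at or above a set limit, the screen mean plus 3 SD, cut at about 24% in these data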
# PLK1 PBD inh: blocks phosphopeptide binding to human Plk1 polo box domain; P53350; Plk1 PBD phosphopeptide binding, fluorescence polarization; inhibition, %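 (tested at about 20 µM)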; 97,000 compounds, 0.13% hits; AID 693; in the data active = inhibition above about 34%, passing the limit was not always enough
# Target sequence (P53350 whole entry, looked up, the tested form may be a part): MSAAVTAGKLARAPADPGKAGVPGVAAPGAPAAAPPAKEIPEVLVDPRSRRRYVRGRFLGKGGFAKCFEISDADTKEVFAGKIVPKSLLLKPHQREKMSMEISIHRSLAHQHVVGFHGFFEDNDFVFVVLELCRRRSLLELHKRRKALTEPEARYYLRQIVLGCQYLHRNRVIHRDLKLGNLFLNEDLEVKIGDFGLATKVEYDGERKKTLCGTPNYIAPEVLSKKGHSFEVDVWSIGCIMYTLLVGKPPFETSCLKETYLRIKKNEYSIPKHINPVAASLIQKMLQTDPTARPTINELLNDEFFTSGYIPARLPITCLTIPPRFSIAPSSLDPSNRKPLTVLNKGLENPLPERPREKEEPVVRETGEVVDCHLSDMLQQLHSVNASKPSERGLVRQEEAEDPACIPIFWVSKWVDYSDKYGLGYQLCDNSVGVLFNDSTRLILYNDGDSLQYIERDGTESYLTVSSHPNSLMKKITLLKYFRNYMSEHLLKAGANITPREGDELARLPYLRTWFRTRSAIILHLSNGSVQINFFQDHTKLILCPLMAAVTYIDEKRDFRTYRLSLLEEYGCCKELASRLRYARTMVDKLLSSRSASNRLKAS
# EphB4 ephrin blk: blocks human EphB4 binding to ephrin-B2; EphB4 LBD / TNYL-RAW-Alexa532 peptide, fluorescence polarization; inhibition, % at 7 µM; 97,000 compounds, 0.15% hits;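 active = inhibition above the screen-wide mean inhibition plus 3 SD, cut at about 15% in these data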
# PTPN22 act: activators of human LYP (PTPN22) phosphatase | Q9Y2R2 | recombinant LYP, DiFMUP fluorescence; 0 = plate median, 100 = signal doubled | activation, % at 2 µM | 96,000 compounds, 0.11% hits;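 active = activation at 2 µM above a set limit, the mean plus 5 SD, cut at about 37% in these data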
# PLK1 inh: inhibitors of human PLK1 kinase. 97,000 compounds, 0.53% hits. P53350. inhibition, % at 10 µM. AID 619. recombinant PLK1 kinase, TR-FRET peptide phosphorylation;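 active = inhibition of 50% or more in the single-concentration screen; inactive = inhibition below 50%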
# Rev-RRE block: HIV Rev-RRE protein-RNA interaction inhibition; Rev peptide-RRE RNA binding, FRET; inhibition, % at 8 µM; 97,000 compounds, 0.79% hits; P05866;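 active = inhibition above the screen-wide mean plus 3 SD, cut at about 35% in these data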
#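 Test system – labelled RRE RNA duplex and labelled Rev peptide · Signal – fluorescein-to-Cy5 FRET, 480 nm excitation · Evaluation – % inhibition of FRET ratio versus controls · Benchmarks – DMSO low control, neomycin B high control · Incubation – 5 min RNA-compound premix plus 15 min binding step, 25 °C · Medium – HEPES pH 7.5 salt buffer with EDTA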
# Hits are given with their value; i = inactive; nt = no result given; [ ] = remark or other dose.
SMILES,PTPN22 inh 2,PLK1 PBD inh,EphB4 ephrin blk,PTPN22 act,PLK1 inh,Rev-RRE block
COc1ccc(C(=O)Nc2cc(C(C)=O)c(/C=C/N(C)C)oc2=O)cc1,i,i,i,i,i,122[fluorescence artefact?]
CCCCN1C(=O)/C(=C/C=C2\N(C)c3ccccc3C2(C)C)SC1=S,i,i,i,i,i,140.3[fluorescence artefact?]
N#CC1=C(N)OC2=C(CC/C2=C\c2ccccc2)C1c1ccccc1 (stereo not given),i,i,i,i,i,136[fluorescence artefact?]
CCOc1ccc(N=C2NC(=O)S/C2=C\c2ccc(N(C)C)cc2)cc1,i,i,i,i,i,118[fluorescence artefact?]
O=C(N/N=C/c1ccccc1)c1sccc1OCc1ccc(F)cc1,i,i,i,i,i,i
COc1cccc(OC)c1C(=O)N1CCOCC1,i,i,i,i,i,i
CCCCn1nnnc1SCC(=O)Nc1ccc2c(c1)OCO2,i,i,i,i,i,i
COc1ccccc1OCCn1c(C(C)O)nc2ccccc21 (stereo not given),i,i,i,i,i,i
CCCCc1nc2n[nH]c(N)c2c2c1CCC2,i,i,i,i,i,i
CCCCC(=O)OCCNC(=O)c1cc2ccccc2oc1=O,i,i,i,i,i,i
COc1ccc(Br)cc1/C=N/NC(=O)c1nc(-c2ccccc2)n2c1CCCCC2,i,i,i,i,i,i
O=C(Nc1nc2c(s1)CN(Cc1ccccc1)CC2)c1cccc(S(=O)(=O)N2CCc3ccccc32)c1,i,i,i,i,i,122[fluorescence artefact?]
O=C(O)c1ccccc1SC1CC(=O)N(C2CCCCC2)C1=O (stereo not given),nt,i,i,nt,69,i
Cc1ccc(NC(=O)c2sc3nc4c(c(-c5ccco5)c3c2N)CCC4)cc1,i,i,i,i,i,i
Cc1ccc(CCNC(=O)CS(=O)Cc2nc(-c3cccc(C)c3)oc2C)cc1 (stereo not given),nt,i,i,nt,61.5,i
Cc1oc(C)c2c(=O)ccc3c(c12)OC(N)=C(C#N)C3c1ccccc1 (stereo not given),i,i,i,i,i,60
CCN1CCc2nc(NC(=O)c3ccc4c(c3)OCCO4)sc2C1,i,i,i,i,i,36
CC(C)c1nc2n[nH]c(N)c2c2c1CCCC2,i,i,i,i,66,i
Cc1ccc2nc3c(c(C(=O)O)c2c1)CCC3,i,i,i,i,i,i
Cc1ccc(S(=O)(=O)C2(C(=O)N3CCCCC3C)CC2)cc1 (stereo not given),i,i,i,i,i,i
CCOC(=O)/C(C#N)=C/C1=C(N2CCCC2)CC(C)(CC)OC1 (stereo not given),i,i,i,i,i,i
O=C(Nc1nccs1)C1CCN(S(=O)(=O)c2c(Cl)cccc2Cl)CC1,i,i,i,i,i,i
Cc1ccc(S(=O)(=O)/C(C#N)=C/c2c(N3CCC(C(N)=O)CC3)nc3ccccn3c2=O)cc1,i,i,i,i,i,i
CCN(CC)c1ccc2cc(C(N)=O)c(=O)oc2c1,i,i,i,i,i,41
Cc1ccc(S(=O)(=O)c2c(N)n(Cc3ccco3)c3nc4ccccc4nc23)cc1C,i,i,i,i,i,i
SMILES,PTPN22 inh 2,PLK1 PBD inh,EphB4 ephrin blk,PTPN22 act,PLK1 inh,Rev-RRE block
Cc1ccc(C2C(/C=C3/SC(=S)NC3=O)=C(c3cccs3)Oc3ccccc32)cc1 (stereo not given),i,i,i,i,i,i
CC1(C)Cc2ccccc2-c2nnc(SCC(=O)Nc3nc4ccccc4s3)n21,i,i,17.8,i,i,i
CC(C)CCn1c(SCCN2CCOCC2)nc2c1c(=O)[nH]c(=O)n2C,i,i,17.7,i,i,i
Cn1c(SCC(=O)Nc2nc3ccccc3s2)nnc1-c1ccccc1,i,i,i,i,i,i
CN1C(=O)c2cccc(NCCCN3C(=O)c4ccccc4C3=O)c2C1=O,i,i,i,i,i,57.8
CCN(CC)c1ccc(C=N/C(C#N)=C(\N)C#N)cc1,i,i,i,i,i,53.1
N#CC(c1nc2ccccc2nc1N1CCCC1)S(=O)(=O)c1cccs1 (stereo not given),i,i,i,i,i,42
CCOc1ccc(C(CCc2ccccc2)NC(=O)c2ccccc2OC)cc1OCC (stereo not given),i,i,i,i,i,i
CCOc1ccc(C(=O)NCCn2cc(SCC(=O)Nc3cc(C)on3)c3ccccc32)cc1,i,i,i,i,i,i
O=C(CC(O)(c1ccccc1)C(F)(F)F)c1cccs1 (stereo not given),i,i,31[fluorescence artefact?],i,i,i
O=C(Cn1nc(Cc2cccnc2)c2ccccc2c1=O)NCc1ccc(F)cc1,i,i,i,i,i,i
O=C(NNC(=O)C1CCCCC1)C(=O)NC1CCCCC1,i,i,16.1,i,i,i
O=C(Nc1ccon1)c1cc2ccccc2oc1=O,i,i,i,i,i,i
COC(=O)C1C2C=CC3(CN(C(C)C)C(=O)C13)O2 (stereo not given),nt,i,i,nt,54.8,i
N=c1n(CCN2CCCCC2)c2ccccc2n1CC(O)c1cccc(Br)c1 (stereo not given),i,i,i,i,i,i
c1ccc(CCNc2ncnc3nc[nH]c23)cc1,i,i,i,i,i,i
CCc1nnc(NC(=O)CSc2nnc(-c3c[nH]c4ccccc34)n2CCOC)s1,i,i,i,i,i,i
Cc1cc(/C=N/n2cnnc2)c(C)n1-c1cc(Cl)ccc1Cl,i,i,i,i,i,i
CCN1CCCC1CNC(=O)C(=O)Nc1ccccc1OC (stereo not given),i,i,i,i,i,i
CCOC(=O)c1c(C)[nH]c(C(=O)COC(=O)CCC2CCCC2)c1C,i,i,i,i,i,i
CSc1ccc(C2C(C#N)=C(N)Oc3c2ccc(=O)c2c(C)oc(C)c32)cc1 (stereo not given),i,i,i,i,i,43
Cc1ccc(C(=O)O)cc1S(=O)(=O)N1CCOCC1,i,i,i,i,i,i
CCN1c2ccccc2NC2N=C(OC)C(c3ccccc3)C21 (stereo not given),i,i,i,i,i,i
CCSc1nnc(-c2ccncc2)o1,i,i,i,i,i,i
CC1(C)CC(=O)C=C(NCc2ccc(Cl)c(Cl)c2)C1,i,i,i,i,i,i
CN1C2C=C3C(C#N)=C(N)C(C#N)(C#N)[C@H](c4c(F)cccc4F)[C@H]3C1CC2 (stereo not given in full),i,i,i,i,i,i
C=CCN1C(=O)/C(=C/c2ccc(N(C)C)cc2)S/C1=N\c1nnc(CC)s1,i,i,i,i,i,131.5[fluorescence artefact?]
Cc1ccc(C2CC(=O)Nc3cc4c(cc32)OCO4)o1 (stereo not given),i,i,i,i,i,i
CN1CCc2c(sc(/N=C/c3cccs3)c2C(N)=O)C1,i,i,i,i,i,81
CC(C)n1nc(C(=O)Nc2nnc(SCc3c(Cl)cccc3Cl)s2)c2ccccc2c1=O,i,i,i,i,i,i

# Assay outcomes deposited in PubChem by several laboratories.
